{"source": "paper PMC12435242", "about": "(Proceedings of the National Academy of Sciences of the …, 2025)", "key": {"all SV2 members (SV2s)": {"system": "all SV2 members (SV2s)", "details": "cited from earlier work"}, "[1]": {"system": "SV2A compared to SV2B and SV2C", "details": "cited from earlier work"}, "SV2A-W300A": {"biological_target": "SV2A-W300A (Homo sapiens, UniProt Q7L0J3, W300A)", "sequence (Q7L0J3 65-742 W300A limits assumed)": "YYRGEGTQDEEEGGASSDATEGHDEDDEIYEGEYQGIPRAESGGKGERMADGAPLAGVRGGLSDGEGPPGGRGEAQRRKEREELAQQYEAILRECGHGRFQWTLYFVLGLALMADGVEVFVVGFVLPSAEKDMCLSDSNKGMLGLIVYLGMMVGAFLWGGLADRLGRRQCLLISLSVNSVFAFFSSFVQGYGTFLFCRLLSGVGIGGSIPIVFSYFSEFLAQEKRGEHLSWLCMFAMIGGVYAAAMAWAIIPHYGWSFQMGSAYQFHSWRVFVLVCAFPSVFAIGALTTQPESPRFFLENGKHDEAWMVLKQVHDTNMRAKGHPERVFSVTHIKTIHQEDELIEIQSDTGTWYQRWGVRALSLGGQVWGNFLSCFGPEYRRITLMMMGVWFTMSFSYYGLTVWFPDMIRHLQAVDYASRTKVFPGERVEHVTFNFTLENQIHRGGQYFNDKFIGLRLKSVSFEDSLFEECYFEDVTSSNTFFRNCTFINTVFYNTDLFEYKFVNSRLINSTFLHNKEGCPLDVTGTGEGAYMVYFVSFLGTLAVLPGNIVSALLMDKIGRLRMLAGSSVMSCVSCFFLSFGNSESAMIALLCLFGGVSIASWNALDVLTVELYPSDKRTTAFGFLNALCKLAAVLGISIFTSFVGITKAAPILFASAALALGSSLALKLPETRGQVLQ", "assay": "3H-LEV binding with or without UCB1244283, primary site mutant"}, "SV2A-D670A": {"biological_target": "SV2A-D670A (Homo sapiens, UniProt Q7L0J3, D670A)", "sequence (Q7L0J3 65-742 D670A limits assumed)": "as the sequence (Q7L0J3 65-742 W300A limits assumed) above, with A236W, D606A counted along it", "assay": "3H-LEV binding with or without UCB1244283, primary site mutant"}, "SV2A L655Q mutant": {"biological_target": "SV2A L655Q mutant (Homo sapiens, UniProt Q7L0J3, L655Q)", "sequence (Q7L0J3 65-742 L655Q limits assumed)": "as the sequence (Q7L0J3 65-742 W300A limits assumed) above, with A236W, L591Q counted along it", "assay": "3H-LEV filter binding, concentration-response of UCB1244283", "details": "3H-LEV 3.3 µM", "in_short": "(§1)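 Membranes came from tsA201 cells transfected with PEI and harvested at 48–60 h. Cells expressed human SV2A mutants lacking residues 1–64, tagged C-terminally with mVenus/TwinStrep/His10. Equal protein per FSEC was used. Incubation was 45 min on ice with 3H-LEV 3.3 µM plus test compound, 1 nM–30 µM final. Nonspecific binding was set with 1 mM unlabeled PSL. Filtration used 1% PEI-soaked glass-fibre filters, with an ice-cold TBS150 wash, then scintillation counting. Assays were run in triplicate and fitted to a three-parameter log(agonist)–response curve.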"}, "[2]": {"system": "SV2A in human brain membranes", "details": "cited from earlier work"}, "SV2A-G659C": {"biological_target": "SV2A-G659C (Homo sapiens, UniProt Q7L0J3, G659C)", "sequence (Q7L0J3 65-742 G659C limits assumed)": "as the sequence (Q7L0J3 65-742 W300A limits assumed) above, with A236W, G595C counted along it", "assay": "3H-LEV filter binding, concentration-response of UCB1244283"}, "sound-sensitive mice": {"system": "sound-sensitive mice", "details": "cited from earlier work"}, "SV2A-F184A": {"biological_target": "SV2A-F184A (Homo sapiens, UniProt Q7L0J3, F184A)", "sequence (Q7L0J3 65-742 F184A limits assumed)": "as the sequence (Q7L0J3 65-742 W300A limits assumed) above, with F120A, A236W counted along it", "assay": "3H-LEV filter binding, concentration-response of UCB1244283", "in_short": "(§2)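 Human SV2AΔ64 (C-terminal mVenus/TwinStrep/His10), wild-type or point mutant, PEI-transfected into suspension tsA201 cells. Membranes harvested 48–60 h later and loaded at equal SV2A by FSEC. Incubated 45 min on ice with 3.3 µM 3H-LEV and test compound 1 nM–30 µM; nonspecific binding defined with 1 mM PSL. PEI-soaked glass-fibre filtration, scintillation counting. EC50 by three-parameter log(agonist) fit; triplicate; mean ± SEM.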"}, "[3]": {"biological_target": "wild-type SV2A (SV2AΔ64-mVenus) (Homo sapiens, UniProt Q7L0J3)", "sequence (Q7L0J3 65-742 limits assumed, stated change not applied)": "as the sequence (Q7L0J3 65-742 W300A limits assumed) above, with A236W counted along it", "assay": "3H-LEV filter binding, concentration-response of UCB1244283", "in_short": "as §2"}, "PSL-bound SV2A complex": {"system": "PSL-bound SV2A complex", "details": "cited from earlier work"}, "SV2A T465A mutant": {"biological_target": "SV2A T465A mutant (Homo sapiens, UniProt Q7L0J3, T465A)", "sequence (Q7L0J3 65-742 T465A limits assumed)": "as the sequence (Q7L0J3 65-742 W300A limits assumed) above, with A236W, T401A counted along it", "assay": "3H-LEV filter binding, concentration-response of UCB1244283", "details": "3H-LEV 3.3 µM", "in_short": "as §1"}, "SV2A A308S mutant": {"biological_target": "SV2A A308S mutant (Homo sapiens, UniProt Q7L0J3, A308S)", "sequence (Q7L0J3 65-742 A308S limits assumed)": "as the sequence (Q7L0J3 65-742 W300A limits assumed) above, with A236W, A244S counted along it", "assay": "3H-LEV filter binding, concentration-response of UCB1244283", "details": "3H-LEV 3.3 µM", "in_short": "as §1"}, "SV2A [4]": {"system": "SV2A", "details": "cited from earlier work"}, "SV2A-F188A": {"biological_target": "SV2A-F188A (Homo sapiens, UniProt Q7L0J3, F188A)", "sequence (Q7L0J3 65-742 F188A limits assumed)": "as the sequence (Q7L0J3 65-742 W300A limits assumed) above, with F124A, A236W counted along it", "assay": "3H-LEV filter binding, concentration-response of UCB1244283", "in_short": "as §2"}, "SV2A G659N mutant": {"biological_target": "SV2A G659N mutant (Homo sapiens, UniProt Q7L0J3, G659N)", "sequence (Q7L0J3 65-742 G659N limits assumed)": "as the sequence (Q7L0J3 65-742 W300A limits assumed) above, with A236W, G595N counted along it", "assay": "3H-LEV filter binding, concentration-response of UCB1244283", "details": "3H-LEV 3.3 µM", "in_short": "as §1"}, "SV2A [5]": {"biological_target": "SV2A (Homo sapiens, UniProt Q7L0J3)", "sequence (Q7L0J3 65-742 limits assumed)": "as the sequence (Q7L0J3 65-742 W300A limits assumed) above, with A236W counted along it", "assay": "3H-UCB-J binding with or without UCB1244283", "details": "Kd of 3H-UCB-J binding to SV2A"}, "[6]": {"details": "by slowing the rate of dissociation"}}, "data": [{"smiles": "COCc1nn2c(CN3CC(CC(F)(F)Cl)CC3=O)c(C(F)(F)F)nc2s1", "note": "(single isomer, unassigned) [PSL]", "values": [{"measurement": "affinity for all SV2 members", "setting": "all SV2 members (SV2s)", "result": "nanomolar affinity"}]}, {"smiles": "CCC[C@@H]1CC(=O)N([C@@H](CC)C(N)=O)C1", "note": "[BRV, (2S)-2-((4R)-2-oxo-4-propylpyrrolidin-1-yl)butanamide]", "values": [{"measurement": "higher affinity for SV2A compared to SV2B and SV2C", "setting": "[1]", "result": "at least 100 fold"}]}, {"smiles": "CC[C@@H](C(N)=O)N1CCCC1=O", "note": "[LEV, 2S-(2-oxo-1-pyrrolidinyl)butanamide]", "values": [{"measurement": "LEV binding to mutant", "setting": "SV2A-W300A; W300A, with or without UCB1244283", "result": "unable to measure any significant LEV binding"}, {"measurement": "higher affinity for SV2A compared to SV2B and SV2C", "setting": "[1]", "result": "at least 100 fold"}, {"measurement": "LEV binding to mutant", "setting": "SV2A-D670A; D670A, with or without UCB1244283", "result": "unable to measure any significant LEV binding"}]}, {"smiles": "COc1ccccc1NC(=O)CC(C)Cc1cc(C)cc(C)c1", "note": "(centres unmarked) [UCB1244283, 4-(3,5-dimethylphenyl)-N-(2-methoxyphenyl)-3-methylbutanamide]", "values": [{"measurement": "change in LEV binding on addition of UCB1244283", "setting": "SV2A L655Q mutant", "result": "do not show a significant change in LEV binding"}, {"measurement": "effect of UCB1244283 on BRV binding", "setting": "[2]", "result": "increases both the Bmax and binding affinity"}, {"measurement": "effect of UCB1244283 on LEV binding", "setting": "[2]", "result": "only increases the Bmax"}, {"measurement": "EC50", "setting": "SV2A-G659C", "result": "1000 ± 800", "unit": "nM"}, {"measurement": "reduction in Bmax of 3H-LEV binding compared to wild-type", "setting": "SV2A-G659C; G659C mutant, with UCB1244283", "result": "~ 4 fold"}, {"measurement": "protection against seizures", "setting": "sound-sensitive mice", "result": "protection against both tonic and clonic seizures"}, {"measurement": "EC50", "setting": "SV2A-F184A", "result": "200 ± 40", "unit": "nM"}, {"measurement": "enhancement of EC50 for UCB1244283 compared to wild-type", "setting": "SV2A-F184A; F184A mutant", "result": "~ 3 fold"}, {"measurement": "EC50", "setting": "[3]", "result": "700 ± 300", "unit": "nM"}, {"measurement": "increase in specific counts of 3H-LEV binding", "setting": "[3]; saturating 3H-LEV (~4 µM), with vs without UCB1244283 30 µM", "result": "~ 2 fold"}, {"measurement": "binding to the PSL-bound SV2A complex", "setting": "PSL-bound SV2A complex", "result": "does not bind"}, {"measurement": "change in LEV binding on addition of UCB1244283", "setting": "SV2A T465A mutant", "result": "do not show a significant change in LEV binding"}, {"measurement": "change in LEV binding on addition of UCB1244283", "setting": "SV2A A308S mutant", "result": "do not show a significant change in LEV binding"}, {"measurement": "increase in binding affinity for BRV on incubation of UCB1244283 with SV2A", "setting": "SV2A [4]; [6]", "result": 10, "unit": "fold"}, {"measurement": "increase in binding affinity for LEV on incubation of UCB1244283 with SV2A", "setting": "SV2A [4]; [6]", "result": 2.5, "unit": "fold"}, {"measurement": "increase in maximum binding capacity (Bmax) for BRV", "setting": "SV2A [4]; with UCB1244283", "result": 1.4, "unit": "fold"}, {"measurement": "increase in maximum binding capacity (Bmax) for LEV", "setting": "SV2A [4]; with UCB1244283", "result": "twofold"}, {"measurement": "effect on maximum specific binding (Bmax) of 3H-LEV", "setting": "SV2A-W300A; UCB1244283 30 µM, 3H-LEV 3.3 µM, SV2A-W300A", "result": "does not enhance"}, {"measurement": "EC50", "setting": "SV2A-F188A", "result": "70 ± 10", "unit": "nM"}, {"measurement": "enhancement of EC50 for UCB1244283 compared to wild-type", "setting": "SV2A-F188A; F188A mutant", "result": "~9", "unit": "fold"}, {"measurement": "effect on maximum specific binding (Bmax) of 3H-LEV", "setting": "SV2A-D670A; UCB1244283 30 µM, 3H-LEV 3.3 µM, SV2A-D670A", "result": "does not enhance"}, {"measurement": "change in LEV binding on addition of UCB1244283", "setting": "SV2A G659N mutant", "result": "do not show a significant change in LEV binding"}]}, {"smiles": "Cc1cnccc1CN1C[C@@H](c2cc(F)c(F)c(F)c2)CC1=O", "note": "[UCB-J, (4R)-1-((3-Methyl-4-pyridinyl)methyl)-4-(3,4,5-trifluorophenyl)-2-pyrrolidinone]", "values": [{"measurement": "Kd", "setting": "SV2A [5]; in the absence of UCB1244283", "result": "5.3 ± 0.8", "unit": "nM"}, {"measurement": "Kd", "setting": "SV2A [5]; in the presence of saturating UCB1244283", "result": "6 ± 1", "unit": "nM"}]}]}
